# From ChEMBL document CHEMBL1154060, “Synthesis and structure-activity relationship of Huprine derivatives as human acetylcholinesterase inhibitors” (Bioorg Med Chem, 2009)
# Experiments:
# Cholinesterase [1] = target: T1, Cholinesterase (Homo sapiens, UniProt P06276); test: Inhibition of human recombinant BuChE assessed as enzyme activity reversion at 100 uM by Ellman's assay
# Acetylcholinesterase = Acetylcholinesterase (Homo sapiens, UniProt P22303); test: Inhibition of human recombinant AChE […] by Ellman's assay
# Homo sapiens = organism: Homo sapiens; test: Selectivity ratio of IC50 for human recombinant BuChE to IC50 for human recombinant AChE
# Cholinesterase [2] = target: T1, Cholinesterase; test: Inhibition of human recombinant BuChE assessed as enzyme activity reversion at 10 uM by Ellman's assay
# Cholinesterase [3] = target: T1, Cholinesterase; test: Inhibition of human recombinant BuChE by Ellman's assay
# Procedure, shortened: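 Ellman assay at 25 °C with 125 pM recombinant human enzyme: AChE with acetylthiocholine iodide, BuChE with butyrylthiocholine, substrate at 0.53 mM. Buffer was 0.1 M phosphate pH 7.4 with 15 mM NaCl, NaN3, BSA and DTNB. Inhibitor was preincubated with enzyme for at least 30 min. Rate read at 414 nm for 20 min against an inhibitor-free 100% control. Generally at least triplicate; IC50 by nonlinear regression.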
# Sequence of Acetylcholinesterase (P22303 whole entry): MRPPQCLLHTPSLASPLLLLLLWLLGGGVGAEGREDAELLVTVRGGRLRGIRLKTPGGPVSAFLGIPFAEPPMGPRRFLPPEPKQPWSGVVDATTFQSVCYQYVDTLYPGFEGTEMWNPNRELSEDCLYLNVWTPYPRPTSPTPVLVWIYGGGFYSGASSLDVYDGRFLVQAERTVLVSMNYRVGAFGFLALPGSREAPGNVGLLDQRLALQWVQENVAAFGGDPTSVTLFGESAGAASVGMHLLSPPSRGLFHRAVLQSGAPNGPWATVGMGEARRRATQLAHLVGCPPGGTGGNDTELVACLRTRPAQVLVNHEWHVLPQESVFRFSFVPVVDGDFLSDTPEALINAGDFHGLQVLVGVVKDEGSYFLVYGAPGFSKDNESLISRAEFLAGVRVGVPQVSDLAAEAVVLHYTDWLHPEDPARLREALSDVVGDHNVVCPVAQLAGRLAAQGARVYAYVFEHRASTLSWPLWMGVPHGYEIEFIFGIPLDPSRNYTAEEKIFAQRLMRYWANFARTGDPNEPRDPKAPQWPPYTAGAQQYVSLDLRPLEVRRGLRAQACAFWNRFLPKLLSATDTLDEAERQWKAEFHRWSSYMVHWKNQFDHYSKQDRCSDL
# T1 sequence (P06276 whole entry): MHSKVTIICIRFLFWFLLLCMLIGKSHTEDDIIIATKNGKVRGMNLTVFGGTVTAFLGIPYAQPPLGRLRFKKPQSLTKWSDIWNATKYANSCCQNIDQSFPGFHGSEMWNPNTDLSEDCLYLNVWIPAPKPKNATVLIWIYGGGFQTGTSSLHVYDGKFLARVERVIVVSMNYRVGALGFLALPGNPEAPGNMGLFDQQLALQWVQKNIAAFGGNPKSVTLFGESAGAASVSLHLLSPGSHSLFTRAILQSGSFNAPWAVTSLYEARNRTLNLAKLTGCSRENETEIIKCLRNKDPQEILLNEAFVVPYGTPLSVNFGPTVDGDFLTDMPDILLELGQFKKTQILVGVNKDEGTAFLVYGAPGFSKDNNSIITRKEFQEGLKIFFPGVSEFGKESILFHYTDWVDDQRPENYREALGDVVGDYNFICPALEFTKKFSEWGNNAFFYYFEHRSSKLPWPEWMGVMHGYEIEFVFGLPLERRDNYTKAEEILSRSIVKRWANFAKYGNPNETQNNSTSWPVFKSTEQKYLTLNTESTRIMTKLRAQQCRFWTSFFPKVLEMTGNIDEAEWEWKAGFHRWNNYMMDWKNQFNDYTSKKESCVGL
SMILES,IC50 (Acetylcholinesterase),further results
C#CCCCCCCN1CCc2cc(OC)c(OC)cc2C1c1ccc([N+](=O)[O-])cc1 (centres undefined),2.92 µM,inhibition (Cholinesterase [1]): < 1%
CSc1n[nH]c2nc3c(c(N)c12)C1CC(C)=CC(C3)C1 (racemic),50 µM,–
CCCSc1nc2nc3c(c(N)c2s1)C1CC(CC)=CC(C3)C1 (racemic),7.27 µM,–
CCC1=CC2Cc3nc4oc(C)c(C)c4c(N)c3C(C1)C2 (racemic),6.45 µM,–
COc1cc2c(cc1OC)C(c1cccc([N+](=O)[O-])c1)N(CCCCCCc1cn(CCNc3c4c(nc5cc(Cl)ccc35)CC3C=C(C)CC4C3)nn1)CC2 (racemic),0.00395 µM,Ratio IC50 (Homo sapiens): > 10000; inhibition (Cholinesterase [2]): 6%
CC1=CC2Cc3nc4oc(C5CCC5)nc4c(N)c3C(C1)C2 (racemic),27.1 µM,–
COc1cc2nc3c(c(N)c2cc1OC)C1CC(C)=CC(C3)C1 (racemic),11.7 µM,–
CCC1=CC2Cc3nc4cc(Cl)ccc4c(Cl)c3C(C1)C2 (racemic),19.2 µM,–
CC1=CC2Cc3nc4cc(Cl)ccc4c(NCCN=[N+]=[N-])c3C(C1)C2 (racemic),0.00869 µM,IC50 (Cholinesterase [3]): 2.35 µM; Ratio IC50 (Homo sapiens): 270
CC1=CC2Cc3nc4oc(C5CC5)nc4c(N)c3C(C1)C2 (racemic),50 µM,–
CCC1=CC2Cc3nc4cnccc4c(N)c3C(C1)C2 (racemic),0.664 µM,–
CCC1=CC2Cc3nc4ncccc4c(N)c3C(C1)C2 (racemic),0.855 µM,–
CCC1=CC2Cc3nc4cc(Cl)ccc4c(N)c3[C@@H](C1)C2 [HUPRINE X],0.0011 µM,–
CCC1=CC2Cc3nc4cc(OC)c(OC)cc4c(N)c3C(C1)C2 (racemic),5.1 µM,–
CC1=CC2Cc3nc4oc(C)c(C)c4c(N)c3C(C1)C2 (racemic),4.78 µM,–
CCC1=CC2Cc3nc4oc(C5CC5)nc4c(N)c3C(C1)C2 (racemic),50 µM,–
CC1=CC2Cc3nc4[nH]ncc4c(N)c3C(C1)C2 (racemic),50 µM,–
CCC1=CC2Cc3nc4cc(Cl)ccc4c(NCCO)c3C(C1)C2 (racemic),0.00675 µM,IC50 (Cholinesterase [3]): 3.64 µM; Ratio IC50 (Homo sapiens): 540
CCC1=CC2Cc3nc4cc(Cl)ccc4c(NCCN=[N+]=[N-])c3C(C1)C2 (racemic),0.0137 µM,IC50 (Cholinesterase [3]): 0.824 µM; Ratio IC50 (Homo sapiens): 60
CC1=CC2Cc3nc4ncccc4c(N)c3C(C1)C2 (racemic),0.81 µM,IC50 (Cholinesterase [3]): 0.342 µM; Ratio IC50 (Homo sapiens): 0.4
CC1=CC2Cc3nc4cc(Cl)ccc4c(O)c3C(C1)C2 (racemic),14.7 µM,–
CC1=CC2Cc3nc4cc(Cl)ccc4c(NCCO)c3C(C1)C2 (racemic),0.00966 µM,–
CC1=CC2Cc3nc4cc(Cl)ccc4c(NCCCl)c3C(C1)C2 (racemic),0.0433 µM,–
CC1=CC2Cc3nc4cc(Cl)ccc4c(NC(=O)CCl)c3C(C1)C2 (racemic),2.51 µM,–
CC1=CC2Cc3nc4cc(Cl)ccc4c(Cl)c3C(C1)C2 (racemic),22.4 µM,–
C#CCCCCCCN1CCc2cc(OC)c(OC)cc2C1c1cccc([N+](=O)[O-])c1 (centres undefined),8.08 µM,inhibition (Cholinesterase [1]): < 1%
CCCSc1nc2nc3c(c(N)c2s1)C1CC(C)=CC(C3)C1 (racemic),7.69 µM,–
